Tests used:
[1] = Resistance factor by IC50(K1)/IC50(HB3); format: functional
Summary of the method: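 P. falciparum K1 (uncloned, CQ-resistant) and HB3 (sensitive), both from Thailand, were cultured in human erythrocytes in RPMI 1640/HEPES/NaHCO3 with 10% human serum under 3% O2/4% CO2. Assays ran 48 h at 2% parasitemia and 0.5% hematocrit, in triplicate, from DMSO stocks diluted in medium. [3H]hypoxanthine was added at 24 h. IC50 came from probit of the log dose-response curve. The factor is K1 IC50 divided by HB3 IC50.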

Plasmodium falciparum [2] = assay: In vitro inhibitory activity against chloroquine-sensitive Plasmodium falciparum HB3; format: functional, organism-based
Summary of the method: (§1)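 Parasites kept in continuous culture in human erythrocytes in RPMI 1640 with 25 mM HEPES, 32 mM NaHCO3 and 10% human serum, gassed 3% O2/4% CO2/93% N2. 48-h assay at 2% parasitemia, 0.5% hematocrit, triplicate. Drugs from DMSO stocks diluted in medium. [3H]hypoxanthine added at 24 h, harvested at 48 h and counted. IC50 by probit interpolation of log dose–response.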

[3] = tested on: Plasmodium berghei (NS strain); assay: In vivo inhibition of Plasmodium berghei infected male Swiss albino mice (Mus musculus) by intraperitoneal dose; conditions: ip
Plasmodium falciparum [4] = assay: In vitro inhibitory activity against chloroquine-resistant Plasmodium falciparum K1; format: functional, organism-based; summary of the method: as §1
[5] = tested on: Plasmodium berghei (NS strain); assay: In vivo inhibition of Plasmodium berghei infected male Swiss albino mice (Mus musculus) by oral dose

Row | Structure (SMILES) | Resistance factor [1] | IC50 (Plasmodium falciparum [2]) [nM] | ED50 [3] [mg/kg] | IC50 (Plasmodium falciparum [4]) [nM] | ED50 [5] [mg/kg]
1 | CCN(CC)CCCC(C)Nc1ccnc2cc(Cl)ccc12 (centres undefined) | 9.57 |  |  |  | 
2 | CCCc1cc(Nc2ccnc3cc(Cl)ccc23)cc(CNC(C)(C)C)c1O | 1.86 | 0.98 | 0.8 | 1.83 | 0.56
3 | Cc1cc(Nc2ccnc3cc(Cl)ccc23)cc(CNC(C)(C)C)c1O | 3.76 | 2.99 |  | 11.2 | 
4 | CC(C)(C)NCc1cc(Nc2ccnc3cc(Cl)ccc23)cc(C2CCCCC2)c1O | 2.13 | 6.8 |  | 14.5 | 
5 | CCc1cc(Nc2ccnc3cc(Cl)ccc23)cc(CNC(C)(C)C)c1O | 2.65 | 2.97 |  | 7.9 | 
6 | CCN(CC)Cc1cc(Nc2ccnc3cc(Cl)ccc23)ccc1O.Cl | 5.35 | 2.47 | 3.3 | 13.2 | 1.92
7 | CC(C)(C)NCc1cc(Nc2ccnc3cc(Cl)ccc23)cc(C(C)(C)C)c1O | 2.54 | 8.35 |  | 21.2 | 
8 | CC(C)c1cc(Nc2ccnc3cc(Cl)ccc23)cc(CNC(C)(C)C)c1O | 1.5 | 1.24 | 0.78 | 1.87 | 0.38
9 | CC(C)(C)NCc1cc(Nc2ccnc3cc(Cl)ccc23)ccc1O [N-TERT-BUTYL-AMODIAQUINE] | 2.33 | 1.47 |  | 3.43 | 
10 | CCC(C)c1cc(Nc2ccnc3cc(Cl)ccc23)cc(CNC(C)(C)C)c1O (centres undefined) | 2.92 | 1.97 |  | 5.77 | 

— ChEMBL document CHEMBL1132310, “New 4-aminoquinoline Mannich base antimalarials. 1. Effect of an alkyl substituent in the 5'-position of the 4'-hydroxyanilino side chain” (J Med Chem, 1999)
